Results reported in ChEMBL document CHEMBL1671752, “Genotypic characterization of UL23 thymidine kinase and UL30 DNA polymerase of clinical isolates of herpes simplex virus: natural polymorphism and mutations associated with resistance to antivirals” (Antimicrob Agents Chemother, 2010).
pEC50: −log10 of the molar value.

How the values were obtained:
Human alphaherpesvirus 1 [1] = assay: Antiviral activity against Herpes simplex virus 1 isolate 10 harboring N23S, K36E, R89Q, A265T C336Y mutations in thymidine kinase and S33G, A330R, V905M mutations in DNA polymerase infected in african green monkey Vero cells by plaque reduction assay; format: functional, organism-based; conditions: Human alphaherpesvirus 1, isolate 10, Vero
In short: (§1)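 EC50 by plaque reduction assay in Vero cells against acyclovir and foscarnet. Vero cells grown in RPMI 1640 with 2% fetal bovine serum, 2 mM glutamine, 20 μg/ml vancomycin and 20 μg/ml amikacin. KOS (HSV-1) and gHSV2 (HSV-2) run as susceptible controls in each assay. […] HSV type confirmed by immunofluorescence with type-specific monoclonal antibodies.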

Human alphaherpesvirus 2 [2] = assay: Antiviral activity against Herpes simplex virus 2 isolate 18 harboring A27T, G39E, N78D, -1C 556 = Stop 263, S29A mutations in thymidine kinase and A9T, P15S, L60P, E678G, del, DD676-677 mutations in DNA polymerase infected in african green monkey Vero cells by plaque reduction assay; format: functional, organism-based; conditions: Human alphaherpesvirus 2, isolate 18, Vero; in short: as §1
Human alphaherpesvirus 1 [3] = assay: Antiviral activity against Herpes simplex virus 1 isolate 1 harboring C6G N23S K36E L42P G240E A265T and A207P mutations in thymidine kinase and S33G, A330R, N425T, V905M mutations in DNA polymerase infected in african green monkey Vero cells by plaque reduction assay; format: functional, organism-based; conditions: Human alphaherpesvirus 1, isolate 1, Vero; in short: as §1
Human alphaherpesvirus 2 [4] = assay: Antiviral activity against Herpes simplex virus 2 isolate 25 harboring I101S mutations in thymidine kinase and D785N, V544A mutations in DNA polymerase infected in african green monkey Vero cells by plaque reduction assay; format: functional, organism-based; conditions: Human alphaherpesvirus 2, isolate 25, Vero; in short: as §1
Human alphaherpesvirus 2 [5] = assay: Antiviral activity against Herpes simplex virus 2 isolate 12 harboring G39E, N78D, L140F, S66P, A72S mutations in thymidine kinase and A9T, P15S, L60P mutations in DNA polymerase infected in african green monkey Vero cells by plaque reduction assay; format: functional, organism-based; conditions: Human alphaherpesvirus 2, isolate 12, Vero; in short: as §1
Human alphaherpesvirus 1 [6] = assay: Antiviral activity against Herpes simplex virus 1 isolate 3 harboring N23S, K36E, R89Q, A265T, Y53D mutations in thymidine kinase and S33G, A330R, V905M, E1005K mutations in DNA polymerase infected in african green monkey Vero cells by plaque reduction assay; format: functional, organism-based; conditions: Human alphaherpesvirus 1, isolate 3, Vero; in short: as §1
Human alphaherpesvirus 1 [7] = assay: Antiviral activity against Herpes simplex virus 1 isolate 5 harboring N23S, K36E, A192V, G251C, A265T, V267L, P268T, -1G 856 = frameshift mutations in thymidine kinase and A330R, V905M, T1208A, H98Y mutations in DNA polymerase infected in african green monkey Vero cells by plaque reduction assay; format: functional, organism-based; conditions: Human alphaherpesvirus 1, isolate 5, Vero; in short: as §1
Human alphaherpesvirus 2 [8] = assay: Antiviral activity against Herpes simplex virus 2 isolate 15 harboring R221H mutations in thymidine kinase and A9T, P15S, L60P mutations in DNA polymerase infected in african green monkey Vero cells by plaque reduction assay; format: functional, organism-based; conditions: Human alphaherpesvirus 2, isolate 15, Vero; in short: as §1
Human alphaherpesvirus 2 [9] = assay: Antiviral activity against Herpes simplex virus 2 isolate 14 harboring G39E, N78D, M70R mutations in thymidine kinase and A724V mutations in DNA polymerase infected in african green monkey Vero cells by plaque reduction assay; format: functional, organism-based; conditions: Human alphaherpesvirus 2, isolate 14, Vero; in short: as §1
Human alphaherpesvirus 2 [10] = assay: Antiviral activity against Herpes simplex virus 2 isolate 13 harboring, M183I mutations in thymidine kinase and A9T, P15S, R41H, L60P, E139K, A232T mutations in DNA polymerase infected in african green monkey Vero cells by plaque reduction assay; format: functional, organism-based; conditions: Human alphaherpesvirus 2, isolate 13, Vero; in short: as §1
Human alphaherpesvirus 2 [11] = assay: Antiviral activity against Herpes simplex virus 2 isolate 21 harboring G39E, N78D, L140F, -1C 452 = Stop 183 mutations in thymidine kinase and P15S, L60P, E678G mutations in DNA polymerase infected in african green monkey Vero cells by plaque reduction assay; format: functional, organism-based; conditions: Human alphaherpesvirus 2, isolate 21, Vero; in short: as §1
Human alphaherpesvirus 1 [12] = assay: Antiviral activity against Herpes simplex virus 1 isolate 8 harboring N23S, K36E, R89Q, +1G 437-438 = Stop 228 mutations in thymidine kinase and A330R, P875S, V905M, P1124H, T1208A mutations in DNA polymerase infected in african green monkey Vero cells by plaque reduction assay; format: functional, organism-based; conditions: Human alphaherpesvirus 1, isolate 8, Vero; in short: as §1
Human alphaherpesvirus 2 [13] = assay: Antiviral activity against Herpes simplex virus 2 isolate 20 harboring G39E, -1C 467 = Stop 183 mutations in thymidine kinase and A9T, P15S, L60P, E139K, T801P mutations in DNA polymerase infected in african green monkey Vero cells by plaque reduction assay; format: functional, organism-based; conditions: Human alphaherpesvirus 2, isolate 20, Vero; in short: as §1
Human alphaherpesvirus 2 [14] = assay: Antiviral activity against Herpes simplex virus 2 isolate 23 harboring G39E, N78D, L140F, +1G 439-440 = Stop 229 mutations in thymidine kinase and A9T, P15S, L60P, I291V mutations in DNA polymerase infected in african green monkey Vero cells by plaque reduction assay; format: functional, organism-based; conditions: Human alphaherpesvirus 2, isolate 23, Vero; in short: as §1
Human alphaherpesvirus 2 [15] = assay: Antiviral activity against Herpes simplex virus 2 isolate 24 harboring G39E, -1G 440 = Stop 229 mutations in thymidine kinase and A9T, P15S, L60P, E139K, H837R mutations in DNA polymerase infected in african green monkey Vero cells by plaque reduction assay; format: functional, organism-based; conditions: Human alphaherpesvirus 2, isolate 24, Vero; in short: as §1
Human alphaherpesvirus 1 [16] = assay: Antiviral activity against Herpes simplex virus 1 isolate 11 harboring N23S, K36E, G251C, A265T, P268T, R176W mutations in thymidine kinase and S33G, A330R, P1124H, T1208A, S724N, V117L, L267M mutations in DNA polymerase infected in african green monkey Vero cells by plaque reduction assay; format: functional, organism-based; conditions: Human alphaherpesvirus 1, isolate 11, Vero; in short: as §1
Human alphaherpesvirus 2 [17] = assay: Antiviral activity against Herpes simplex virus 2 isolate 17 harboring G39E, N78D Q222Stop mutations in thymidine kinase and A9T, P15S, L60P, T801P mutations in DNA polymerase infected in african green monkey Vero cells by plaque reduction assay; format: functional, organism-based; conditions: Human alphaherpesvirus 2, isolate 17, Vero; in short: as §1
Human alphaherpesvirus 2 [18] = assay: Antiviral activity against Herpes simplex virus 2 isolate 16 harboring D137Stop mutations in thymidine kinase and A9T, P15S, L60P mutations in DNA polymerase infected in african green monkey Vero cells by plaque reduction assay; format: functional, organism-based; conditions: Human alphaherpesvirus 2, isolate 16, Vero; in short: as §1
Human alphaherpesvirus 1 [19] = assay: Antiviral activity against Herpes simplex virus 1 isolate 7 harboring N23S, K36E, R89Q, +1C 464-465 = Stop 228 mutations in thymidine kinase and S33G, A330R, P1124H, T1208A, A870G mutations in DNA polymerase infected in african green monkey Vero cells by plaque reduction assay; format: functional, organism-based; conditions: Human alphaherpesvirus 1, isolate 7, Vero; in short: as §1
Human alphaherpesvirus 2 [20] = assay: Antiviral activity against Herpes simplex virus 2 isolate 22 harboring G39E, N78D, L140F, +1G 439-440 = Stop 229 mutations in thymidine kinase and A9T, P15S, L60P, E678G, Y823C mutations in DNA polymerase infected in african green monkey Vero cells by plaque reduction assay; format: functional, organism-based; conditions: Human alphaherpesvirus 2, isolate 22, Vero; in short: as §1
Human alphaherpesvirus 2 [21] = assay: Antiviral activity against Herpes simplex virus 2 isolate 19 harboring G39E, +2G 439-440 = Stop 184 mutations in thymidine kinase and A9T, P15S, L60P, del, DGDE683-686 mutations in DNA polymerase infected in african green monkey Vero cells by plaque reduction assay; format: functional, organism-based; conditions: Human alphaherpesvirus 2, isolate 19, Vero; in short: as §1
Human alphaherpesvirus 1 [22] = assay: Antiviral activity against Herpes simplex virus 1 isolate 4 harboring N23S, K36E -1C 553 = frameshift mutations in thymidine kinase and S33G, A330R, A899V, L1188F mutations in DNA polymerase infected in african green monkey Vero cells by plaque reduction assay; format: functional, organism-based; conditions: Human alphaherpesvirus 1, isolate 4, Vero; in short: as §1
Human alphaherpesvirus 1 [23] = assay: Antiviral activity against Herpes simplex virus 1 isolate 6 harboring N23S, K36E, R89Q, +1G 437-438 = Stop 225 mutations in thymidine kinase and S33G, A330R, A646T, S1123L, P1124H, T1208A, R1229I mutations in DNA polymerase infected in african green monkey Vero cells by plaque reduction assay; format: functional, organism-based; conditions: Human alphaherpesvirus 1, isolate 6, Vero; in short: as §1
Human alphaherpesvirus 1 [24] = assay: Antiviral activity against Herpes simplex virus 1 isolate 9 harboring N23S, K36E, R89Q, +1G 437-438 = Stop 228 mutations in thymidine kinase and S33G, A330R, V905M, A1203T, T1208A mutations in DNA polymerase infected in african green monkey Vero cells by plaque reduction assay; format: functional, organism-based; conditions: Human alphaherpesvirus 1, isolate 9, Vero; in short: as §1
Human alphaherpesvirus 1 [25] = assay: Antiviral activity against Herpes simplex virus 1 isolate 2 harboring C6G, N23S, K36E, R41H, A192V, A265T, L170P mutations in thymidine kinase and S33G, A330R, V905M, T1208A mutations in DNA polymerase infected in african green monkey Vero cells by plaque reduction assay; conditions: Human alphaherpesvirus 1, isolate 2, Vero

For Nc1nc2c(ncn2COCCO)c(=O)[nH]1 [ACYCLOVIR], the pEC50 (Human alphaherpesvirus 1 [1]) was 4.66, the pEC50 (Human alphaherpesvirus 2 [2]) was 4.74 and the pEC50 (Human alphaherpesvirus 1 [3]) was < 4.30. For the same molecule, the pEC50 (Human alphaherpesvirus 2 [4]) was 4.38, the pEC50 (Human alphaherpesvirus 2 [5]) was 4.37 and the pEC50 (Human alphaherpesvirus 1 [6]) was 4.46. The pEC50 (Human alphaherpesvirus 1 [7]) was 4.80, the pEC50 (Human alphaherpesvirus 2 [8]) was 4.96 and the pEC50 (Human alphaherpesvirus 2 [9]) was 4.62. The pEC50 (Human alphaherpesvirus 2 [10]) was 4.48, the pEC50 (Human alphaherpesvirus 2 [11]) was < 4.30 and the pEC50 (Human alphaherpesvirus 1 [12]) was 5.00. The pEC50 (Human alphaherpesvirus 2 [13]) was < 4.30, the pEC50 (Human alphaherpesvirus 2 [14]) was < 4.30 and the pEC50 (Human alphaherpesvirus 2 [15]) was < 4.30. The pEC50 (Human alphaherpesvirus 1 [16]) was < 4.30, the pEC50 (Human alphaherpesvirus 2 [17]) was < 4.30 and the pEC50 (Human alphaherpesvirus 2 [18]) was < 4.30. For the same molecule, the pEC50 (Human alphaherpesvirus 1 [19]) was 4.51, the pEC50 (Human alphaherpesvirus 2 [20]) was < 4.30 and the pEC50 (Human alphaherpesvirus 2 [21]) was < 4.30. The pEC50 (Human alphaherpesvirus 1 [22]) was 4.80, the pEC50 (Human alphaherpesvirus 1 [23]) was 4.59 and the pEC50 (Human alphaherpesvirus 1 [24]) was < 4.30. For the same molecule, the pEC50 (Human alphaherpesvirus 1 [25]) was 4.96.
For O=C(O)P(=O)(O)O [FOSCARNET], the pEC50 (Human alphaherpesvirus 1 [1]) was > 4.18, the pEC50 (Human alphaherpesvirus 2 [2]) was > 4.18 and the pEC50 (Human alphaherpesvirus 1 [3]) was > 4.18. The pEC50 (Human alphaherpesvirus 2 [4]) was 3.84, the pEC50 (Human alphaherpesvirus 2 [5]) was > 4.18 and the pEC50 (Human alphaherpesvirus 1 [6]) was > 4.18. For the same molecule, the pEC50 (Human alphaherpesvirus 1 [7]) was > 4.18, the pEC50 (Human alphaherpesvirus 2 [8]) was 4.00 and the pEC50 (Human alphaherpesvirus 2 [9]) was 4.04. For the same molecule, the pEC50 (Human alphaherpesvirus 2 [10]) was > 4.18, the pEC50 (Human alphaherpesvirus 2 [11]) was 4.05 and the pEC50 (Human alphaherpesvirus 1 [12]) was > 4.18. The pEC50 (Human alphaherpesvirus 2 [13]) was > 4.18, the pEC50 (Human alphaherpesvirus 2 [14]) was > 4.18 and the pEC50 (Human alphaherpesvirus 2 [15]) was > 4.18. The pEC50 (Human alphaherpesvirus 1 [16]) was 3.19, the pEC50 (Human alphaherpesvirus 2 [17]) was > 4.18 and the pEC50 (Human alphaherpesvirus 2 [18]) was > 4.18. The pEC50 (Human alphaherpesvirus 1 [19]) was > 4.18, the pEC50 (Human alphaherpesvirus 2 [20]) was 4.12 and the pEC50 (Human alphaherpesvirus 2 [21]) was > 4.18. The pEC50 (Human alphaherpesvirus 1 [22]) was > 4.18, the pEC50 (Human alphaherpesvirus 1 [23]) was > 4.18 and the pEC50 (Human alphaherpesvirus 1 [24]) was 3.97. The pEC50 (Human alphaherpesvirus 1 [25]) was > 4.18.
